≈ marks a conversion by molar mass, not a printed value.
Test system: Moraxella catarrhalis
Test: Ratio of linezolid MIC to compound MIC for Moraxella catarrhalis SR26840 clinical isolate
Assay type: functional
Settings: not given

| Structure (SMILES) | Ratio |
| --- | --- |
| CC(=S)NC[C@H]1CN(c2cc(F)c(N3CCNN(C(=O)CO)CC3)c(F)c2)C(=O)O1 | 4 |
| CC(=S)NC[C@H]1CN(c2cc(F)c(N3CCON(C(=O)CO)CC3)c(F)c2)C(=O)O1 | 4 |

Test system: Enterococcus faecalis
Test: Antibacterial activity against Enterococcus faecalis SR1004 clinical isolate assessed as growth inhibition by CLSI broth microdilution method
Assay type: functional
Settings: not given
In short: (§1)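 MIC by CLSI broth microdilution in cation-adjusted Mueller-Hinton broth; S. pneumoniae medium supplemented with 5% lysed horse blood.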

| Structure (SMILES) | MIC |
| --- | --- |
| CC(=S)NC[C@H]1CN(c2cc(F)c(N3CCNN(C(=O)CO)CC3)c(F)c2)C(=O)O1 | 0.25 µg/mL (≈ 0.564 µM) |
| CC(=S)NC[C@H]1CN(c2cc(F)c(N3CCON(C(=O)CO)CC3)c(F)c2)C(=O)O1 | 0.25 µg/mL (≈ 0.562 µM) |

Test system: Staphylococcus aureus
Test: Ratio of linezolid MIC to compound MIC for Staphylococcus aureus Smith
Assay type: functional
Settings: not given

| Structure (SMILES) | Ratio |
| --- | --- |
| CC(=S)NC[C@H]1CN(c2cc(F)c(N3CCNN(C(=O)CO)CC3)c(F)c2)C(=O)O1 | 4 |
| CC(=S)NC[C@H]1CN(c2cc(F)c(N3CCON(C(=O)CO)CC3)c(F)c2)C(=O)O1 | 4 |

Test system: Enterococcus faecium
Test: Ratio of eperezolid MIC to compound MIC for Enterococcus faecium SR7940 clinical isolate
Assay type: functional
Settings: not given

| Structure (SMILES) | Ratio |
| --- | --- |
| CC(=S)NC[C@H]1CN(c2cc(F)c(N3CCNN(C(=O)CO)CC3)c(F)c2)C(=O)O1 | 4 |
| CC(=S)NC[C@H]1CN(c2cc(F)c(N3CCON(C(=O)CO)CC3)c(F)c2)C(=O)O1 | 4 |

Test system: Enterococcus faecalis
Test: Ratio of linezolid MIC to compound MIC for Enterococcus faecalis SR1004 clinical isolate
Assay type: functional
Settings: not given

| Structure (SMILES) | Ratio |
| --- | --- |
| CC(=S)NC[C@H]1CN(c2cc(F)c(N3CCNN(C(=O)CO)CC3)c(F)c2)C(=O)O1 | 4 |
| CC(=S)NC[C@H]1CN(c2cc(F)c(N3CCON(C(=O)CO)CC3)c(F)c2)C(=O)O1 | 4 |

Test system: Haemophilus influenzae
Test: Antibacterial activity against Haemophilus influenzae SR27914 clinical isolate assessed as growth inhibition by CLSI broth microdilution method
Assay type: functional
Settings: not given
In short: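 MIC by CLSI broth microdilution using Haemophilus test medium.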

| Structure (SMILES) | MIC |
| --- | --- |
| CC(=S)NC[C@H]1CN(c2cc(F)c(N3CCNN(C(=O)CO)CC3)c(F)c2)C(=O)O1 | 2 µg/mL (≈ 4.51 µM) |
| CC(=S)NC[C@H]1CN(c2cc(F)c(N3CCON(C(=O)CO)CC3)c(F)c2)C(=O)O1 | 4 µg/mL (≈ 9 µM) |

Test system: Staphylococcus aureus
Test: Antibacterial activity against methicillin-resistant Staphylococcus aureus SR3637 infected in JCL/ICR mouse systemic infection model assessed as mortality administered as po measured over 7 days
Assay type: functional
Settings: 168 h
In short: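 Five-week-old male JCL/ICR mice (20–25 g), five per group. Infected intraperitoneally with 0.5 or 1.0 mL bacterial suspension (about 100× LD50). Oral dosing 1 h post-infection. Mortality followed 7 days; ED50 with 95% confidence limits by logit method.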

| Structure (SMILES) | ED50 |
| --- | --- |
| CC(=S)NC[C@H]1CN(c2cc(F)c(N3CCNN(C(=O)CO)CC3)c(F)c2)C(=O)O1 | 9.83 mg/kg |

Test system: Moraxella catarrhalis
Test: Ratio of eperezolid MIC to compound MIC for Moraxella catarrhalis SR26840 clinical isolate
Assay type: functional
Settings: not given

| Structure (SMILES) | Ratio |
| --- | --- |
| CC(=S)NC[C@H]1CN(c2cc(F)c(N3CCNN(C(=O)CO)CC3)c(F)c2)C(=O)O1 | 4 |
| CC(=S)NC[C@H]1CN(c2cc(F)c(N3CCON(C(=O)CO)CC3)c(F)c2)C(=O)O1 | 4 |

Test system: Staphylococcus aureus
Test: Antibacterial activity against methicillin-resistant Staphylococcus aureus SR3637 infected in JCL/ICR mouse systemic infection model assessed as mortality administered as iv measured over 7 days
Assay type: functional
Settings: 168 h
In short: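 Five-week-old male JCL/ICR mice (20–25 g), five per group. Infected intraperitoneally with 0.5 or 1.0 mL bacterial suspension (about 100× LD50). Intravenous dosing 1 h post-infection. Mortality followed 7 days; ED50 with 95% confidence limits by logit method.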

| Structure (SMILES) | ED50 |
| --- | --- |
| CC(=S)NC[C@H]1CN(c2cc(F)c(N3CCNN(C(=O)CO)CC3)c(F)c2)C(=O)O1 | 2.95 mg/kg |

Test system: Streptococcus pneumoniae
Test: Ratio of eperezolid MIC to compound MIC for Streptococcus pneumoniae SR26207 clinical isolate
Assay type: functional
Settings: not given

| Structure (SMILES) | Ratio |
| --- | --- |
| CC(=S)NC[C@H]1CN(c2cc(F)c(N3CCNN(C(=O)CO)CC3)c(F)c2)C(=O)O1 | 4 |
| CC(=S)NC[C@H]1CN(c2cc(F)c(N3CCON(C(=O)CO)CC3)c(F)c2)C(=O)O1 | 4 |

Test system: Haemophilus influenzae
Test: Ratio of linezolid MIC to compound MIC for Haemophilus influenzae SR27914 clinical isolate
Assay type: functional
Settings: not given

| Structure (SMILES) | Ratio |
| --- | --- |
| CC(=S)NC[C@H]1CN(c2cc(F)c(N3CCNN(C(=O)CO)CC3)c(F)c2)C(=O)O1 | 4 |
| CC(=S)NC[C@H]1CN(c2cc(F)c(N3CCON(C(=O)CO)CC3)c(F)c2)C(=O)O1 | 4 |

Test system: Haemophilus influenzae
Test: Ratio of eperezolid MIC to compound MIC for Haemophilus influenzae SR27914 clinical isolate
Assay type: functional
Settings: not given

| Structure (SMILES) | Ratio |
| --- | --- |
| CC(=S)NC[C@H]1CN(c2cc(F)c(N3CCNN(C(=O)CO)CC3)c(F)c2)C(=O)O1 | 4 |
| CC(=S)NC[C@H]1CN(c2cc(F)c(N3CCON(C(=O)CO)CC3)c(F)c2)C(=O)O1 | 4 |

Test system: Staphylococcus aureus
Test: Antibacterial activity against Staphylococcus aureus SR20549 clinical isolate assessed as growth inhibition by CLSI broth microdilution method
Assay type: functional
Settings: not given
In short: as §1

| Structure (SMILES) | MIC |
| --- | --- |
| CC(=S)NC[C@H]1CN(c2cc(F)c(N3CCNN(C(=O)CO)CC3)c(F)c2)C(=O)O1 | 0.125 µg/mL (≈ 0.282 µM) |
| CC(=S)NC[C@H]1CN(c2cc(F)c(N3CCON(C(=O)CO)CC3)c(F)c2)C(=O)O1 | 0.125 µg/mL (≈ 0.281 µM) |

Test system: Staphylococcus aureus
Test: Ratio of linezolid MIC to compound MIC for Staphylococcus aureus SR20549 clinical isolate
Assay type: functional
Settings: not given

| Structure (SMILES) | Ratio |
| --- | --- |
| CC(=S)NC[C@H]1CN(c2cc(F)c(N3CCNN(C(=O)CO)CC3)c(F)c2)C(=O)O1 | 4 |
| CC(=S)NC[C@H]1CN(c2cc(F)c(N3CCON(C(=O)CO)CC3)c(F)c2)C(=O)O1 | 4 |

Test system: Staphylococcus aureus
Test: Ratio of eperezolid MIC to compound MIC for Staphylococcus aureus SR20549 clinical isolate
Assay type: functional
Settings: not given

| Structure (SMILES) | Ratio |
| --- | --- |
| CC(=S)NC[C@H]1CN(c2cc(F)c(N3CCNN(C(=O)CO)CC3)c(F)c2)C(=O)O1 | 4 |
| CC(=S)NC[C@H]1CN(c2cc(F)c(N3CCON(C(=O)CO)CC3)c(F)c2)C(=O)O1 | 4 |

Test system: Moraxella catarrhalis
Test: Antibacterial activity against Moraxella catarrhalis SR26840 clinical isolate assessed as growth inhibition by CLSI broth microdilution method
Assay type: functional
Settings: not given
In short: as §1

| Structure (SMILES) | MIC |
| --- | --- |
| CC(=S)NC[C@H]1CN(c2cc(F)c(N3CCNN(C(=O)CO)CC3)c(F)c2)C(=O)O1 | 0.5 µg/mL (≈ 1.13 µM) |
| CC(=S)NC[C@H]1CN(c2cc(F)c(N3CCON(C(=O)CO)CC3)c(F)c2)C(=O)O1 | 1 µg/mL (≈ 2.25 µM) |

Test system: Staphylococcus aureus
Test: Ratio of eperezolid MIC to compound MIC for Staphylococcus aureus Smith
Assay type: functional
Settings: not given

| Structure (SMILES) | Ratio |
| --- | --- |
| CC(=S)NC[C@H]1CN(c2cc(F)c(N3CCNN(C(=O)CO)CC3)c(F)c2)C(=O)O1 | 4 |
| CC(=S)NC[C@H]1CN(c2cc(F)c(N3CCON(C(=O)CO)CC3)c(F)c2)C(=O)O1 | 4 |

Test system: Staphylococcus aureus
Test: Antibacterial activity against methicillin-resistant Staphylococcus aureus SR3637 assessed as growth inhibition by CLSI broth microdilution method
Assay type: functional
Settings: not given
In short: (§2)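 MIC by CLSI broth microdilution in cation-adjusted Mueller-Hinton broth. Lowest concentration inhibiting growth taken as MIC.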

| Structure (SMILES) | MIC |
| --- | --- |
| CC(=S)NC[C@H]1CN(c2cc(F)c(N3CCNN(C(=O)CO)CC3)c(F)c2)C(=O)O1 | 0.125 µg/mL (≈ 0.282 µM) |

Test system: Enterococcus faecium
Test: Antibacterial activity against Enterococcus faecium SR7940 clinical isolate assessed as growth inhibition by CLSI broth microdilution method
Assay type: functional
Settings: not given
In short: as §1

| Structure (SMILES) | MIC |
| --- | --- |
| CC(=S)NC[C@H]1CN(c2cc(F)c(N3CCNN(C(=O)CO)CC3)c(F)c2)C(=O)O1 | 0.125 µg/mL (≈ 0.282 µM) |
| CC(=S)NC[C@H]1CN(c2cc(F)c(N3CCON(C(=O)CO)CC3)c(F)c2)C(=O)O1 | 0.25 µg/mL (≈ 0.562 µM) |

Test system: Enterococcus faecalis
Test: Ratio of eperezolid MIC to compound MIC for Enterococcus faecalis SR1004 clinical isolate
Assay type: functional
Settings: not given

| Structure (SMILES) | Ratio |
| --- | --- |
| CC(=S)NC[C@H]1CN(c2cc(F)c(N3CCNN(C(=O)CO)CC3)c(F)c2)C(=O)O1 | 4 |
| CC(=S)NC[C@H]1CN(c2cc(F)c(N3CCON(C(=O)CO)CC3)c(F)c2)C(=O)O1 | 4 |

Test system: Staphylococcus aureus
Test: Antibacterial activity against linezolid-resistant Staphylococcus aureus NRS271 assessed as growth inhibition by CLSI broth microdilution method
Assay type: functional
Settings: not given
In short: as §2

| Structure (SMILES) | MIC |
| --- | --- |
| CC(=S)NC[C@H]1CN(c2cc(F)c(N3CCNN(C(=O)CO)CC3)c(F)c2)C(=O)O1 | 1 µg/mL (≈ 2.25 µM) |
| CC(=S)NC[C@H]1CN(c2cc(F)c(N3CCON(C(=O)CO)CC3)c(F)c2)C(=O)O1 | 2 µg/mL (≈ 4.5 µM) |

Test system: Streptococcus pneumoniae
Test: Ratio of linezolid MIC to compound MIC for Streptococcus pneumoniae SR26207 clinical isolate
Assay type: functional
Settings: not given

| Structure (SMILES) | Ratio |
| --- | --- |
| CC(=S)NC[C@H]1CN(c2cc(F)c(N3CCNN(C(=O)CO)CC3)c(F)c2)C(=O)O1 | 4 |
| CC(=S)NC[C@H]1CN(c2cc(F)c(N3CCON(C(=O)CO)CC3)c(F)c2)C(=O)O1 | 4 |

Test system: Staphylococcus aureus
Test: Antibacterial activity against Staphylococcus aureus Smith assessed as growth inhibition by CLSI broth microdilution method
Assay type: functional
Settings: not given
In short: as §1

| Structure (SMILES) | MIC |
| --- | --- |
| CC(=S)NC[C@H]1CN(c2cc(F)c(N3CCNN(C(=O)CO)CC3)c(F)c2)C(=O)O1 | 0.25 µg/mL (≈ 0.564 µM) |
| CC(=S)NC[C@H]1CN(c2cc(F)c(N3CCON(C(=O)CO)CC3)c(F)c2)C(=O)O1 | 0.25 µg/mL (≈ 0.562 µM) |

Test system: Enterococcus faecium
Test: Ratio of linezolid MIC to compound MIC for Enterococcus faecium SR7940 clinical isolate
Assay type: functional
Settings: not given

| Structure (SMILES) | Ratio |
| --- | --- |
| CC(=S)NC[C@H]1CN(c2cc(F)c(N3CCNN(C(=O)CO)CC3)c(F)c2)C(=O)O1 | 4 |
| CC(=S)NC[C@H]1CN(c2cc(F)c(N3CCON(C(=O)CO)CC3)c(F)c2)C(=O)O1 | 4 |

Test system: Streptococcus pneumoniae
Test: Antibacterial activity against Streptococcus pneumoniae SR26207 clinical isolate assessed as growth inhibition by CLSI broth microdilution method
Assay type: functional
Settings: not given
In short: as §1

| Structure (SMILES) | MIC |
| --- | --- |
| CC(=S)NC[C@H]1CN(c2cc(F)c(N3CCNN(C(=O)CO)CC3)c(F)c2)C(=O)O1 | 0.063 µg/mL (≈ 0.142 µM) |
| CC(=S)NC[C@H]1CN(c2cc(F)c(N3CCON(C(=O)CO)CC3)c(F)c2)C(=O)O1 | 0.063 µg/mL (≈ 0.142 µM) |

Reference: ChEMBL document CHEMBL2375276, “Antibacterial oxazolidinone analogues having a N-hydroxyacetyl-substituted seven-membered [1,2,5]triazepane or [1,2,5]oxadiazepane C-ring unit” (Eur J Med Chem, 2013)
